Experimental data from ChEMBL document CHEMBL1255290, “Characterization of a novel human immunodeficiency virus type 1 protease inhibitor, A-790742” (Antimicrob Agents Chemother, 2008).

Columns and labels:
[1] = tested on: Human immunodeficiency virus 1; experiment: (§1) Antiviral activity against HIV1 P21 infected in human MT4 cells derived from viral passages with A-790742 harboring protease L23I, L33F, K45I, A71A/V, V77I, V82L, and I84V mutation assessed as reduction in viral cytopathogenicity treated 1 hr post infection measured 5 days post infection by MTT assay relative to wild type HIV1 pNL4-3; assay type: functional
Method in brief: (§2)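 For the assay, 10⁶ MT-4 cells were infected at MOI 0.003, washed after 1 h, and plated at 10⁴ cells/well with eight serial compound dilutions in triplicate (0.5% DMSO final). MTT cytopathic read-out at day 5; EC50 from dose-response fitting.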

[2] = tested on: Human immunodeficiency virus 1; experiment: Antiviral activity against HIV1 clone1 infected in HEK293 cells harboring A-790742-selected protease I84V mutation assessed as reduction in viral replication by luciferase reporter gene assay relative to wild type HIV1 pNL4-3; assay type: functional
Method in brief: (§3)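 Single-cycle assay: HEK-293 cells were cotransfected with luciferase-reporter HIV-1 protease clones plus a VSV-G expression vector. After 4 h, cells were replated at 2 × 10⁴/well over serial inhibitor dilutions in triplicate. Pseudovirus collected at 48 h infected fresh HEK-293 (10⁴/well). Luciferase read 48 h later gave % inhibition versus untreated and EC50. Fold change against WT pNL4-3-Luc (clones 1-4) or RF-Luc (clone 5) is the mean of three experiments.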

[3] = tested on: Human immunodeficiency virus 1; experiment: Antiviral activity against HIV1 clone4 infected in HEK293 cells harboring A-790742-selected protease L33F, A71V, G73S, V77I, V82L, and I84V mutation assessed as reduction in viral replication by luciferase reporter gene assay relative to wild type HIV1 pNL4-3; assay type: functional; method in brief: as §3
[4] = tested on: Human immunodeficiency virus 1; experiment: Antiviral activity against HIV1 clone3 infected in HEK293 cells harboring A-790742-selected protease L33F, K45I, V82L, and I84V mutation assessed as reduction in viral replication by luciferase reporter gene assay relative to wild type HIV1 pNL4-3; assay type: functional; method in brief: as §3
[5] = tested on: Human immunodeficiency virus 1; experiment: as §1, with “P9” for “P21”, “V82V/L” for “L23I, L33F, K45I, A71A/V, V77I, V82L,”; assay type: functional; method in brief: as §2
[6] = tested on: Human immunodeficiency virus 1; experiment: as §1, with “P13” for “P21”, “M46I, L63P, A71V,” for “L23I, L33F, K45I, A71A/V, V77I, V82L,”, “V82G” for “I84V”, “RF” for “pNL4-3”; assay type: functional; method in brief: as §2
[7] = tested on: Human immunodeficiency virus 1; experiment: Antiviral activity against HIV1 clone5 infected in HEK293 cells harboring A-790742-selected protease L63P, A71V, and V82G mutation assessed as reduction in viral replication by luciferase reporter gene assay relative to wild type HIV1 RF; assay type: functional; method in brief: as §3
[8] = tested on: Human immunodeficiency virus 1; experiment: as §1, with “P15” for “P21”, “L33L/F,” for “L23I, L33F,”, “K45I,” for “K45I, A71A/V, V77I,”; assay type: functional; method in brief: as §2
[9] = tested on: Human immunodeficiency virus 1; experiment: Antiviral activity against HIV1 clone2 infected in HEK293 cells harboring A-790742-selected protease V82L mutation assessed as reduction in viral replication by luciferase reporter gene assay relative to wild type HIV1 pNL4-3; assay type: functional; method in brief: as §3
[10] = tested on: Human immunodeficiency virus 1; experiment: Antiviral activity against HIV1 P25 infected in human MT4 cells harboring protease L10F, G16E, V32I, M46I, I47A, H69Y, I84V, and T91S mutation derived from viral passages with Lopinavir assessed as reduction in viral cytopathogenicity treated 1 hr post infection measured 5 days post infection by MTT assay; assay type: functional, organism-based; conditions: Human immunodeficiency virus 1, P25, MT4; method in brief: as §2
[11] = tested on: Human immunodeficiency virus 1; experiment: Antiviral activity against wild-type HIV1 pNL4-3 infected in human MT4 cells assessed as reduction in viral cytopathogenicity treated 1 hr post infection measured 5 days post infection in presence of 50% human serum by MTT assay; assay type: functional, organism-based; conditions: Human immunodeficiency virus 1, pNL4-3, MT4
[12] = tested on: Human immunodeficiency virus 1; experiment: Antiviral activity against HIV1 A17 infected in human MT4 cells harboring protease L10F, V32I, M46I, I47V, Q58E, and I84V mutation derived from viral passages with Lopinavir assessed as reduction in viral cytopathogenicity treated 1 hr post infection measured 5 days post infection by MTT assay; assay type: functional, organism-based; conditions: Human immunodeficiency virus 1, A17, MT4; method in brief: as §2
[13] = tested on: Human immunodeficiency virus 1; experiment: Antiviral activity against wild-type HIV1 pNL4-3 infected in human MT4 cells assessed as reduction in viral cytopathogenicity treated 1 hr post infection measured 5 days post infection in absence of human serum by MTT assay; assay type: functional, organism-based; conditions: Human immunodeficiency virus 1, pNL4-3, MT4; method in brief: as §2
[14] = tested on: Human immunodeficiency virus 1; experiment: Antiviral activity against wild-type HIV1 RF infected in human MT4 cells assessed as reduction in viral cytopathogenicity treated 1 hr post infection measured 5 days post infection in absence of human serum by MTT assay; assay type: functional, organism-based; conditions: Human immunodeficiency virus 1, RF; method in brief: as §2

| Structure (SMILES) | Ratio EC50 [1] | Ratio EC50 [2] | Ratio EC50 [3] | Ratio EC50 [4] | Ratio EC50 [5] | Ratio EC50 [6] | Ratio EC50 [7] | Ratio EC50 [8] | Ratio EC50 [9] | EC50 [10] | EC50 [11] | EC50 [12] | EC50 [13] | EC50 [14] |
| --- | --- | --- | --- | --- | --- | --- | --- | --- | --- | --- | --- | --- | --- | --- |
| CC(C)(C)NC(=O)[C@@H]1C[C@@H]2CCCC[C@@H]2CN1C[C@@H](O)[C@H](Cc1ccccc1)NC(=O)[C@H](CC(N)=O)NC(=O)c1ccc2ccccc2n1 | 5 | 1 | 1 | 0.4 | 3 | 21 | 28 | 4 | 1 | – | – | – | – | – |
| CC(C)CN(C[C@@H](O)[C@H](Cc1ccccc1)NC(=O)O[C@H]1CCOC1)S(=O)(=O)c1ccc(N)cc1 | 34 | 1 | 2 | 12 | 9 | 41 | 41 | 11 | 1 | – | – | – | – | – |
| CC(C)CN(C[C@@H](O)[C@H](Cc1ccccc1)NC(=O)O[C@H]1CO[C@H]2OCC[C@H]21)S(=O)(=O)c1ccc(N)cc1 | – | 1 | 7 | 12 | – | – | 59 | – | 1 | 857 nM | 40 nM | – | – | – |
| CCC[C@@]1(CCc2ccccc2)CC(O)=C([C@H](CC)c2cccc(NS(=O)(=O)c3ccc(C(F)(F)F)cn3)c2)C(=O)O1 | – | – | 6 | – | – | – | – | – | – | – | 7840 nM | 360 nM | 184 nM | 204 nM |
